This is an account of results in PubChem BioAssay.

A short description of experiment [1]: inhibitors of TNFa-induced NFkB p65 translocation, primary screen, imaging, HUVEC, MLSMR starter and 10KST1 sets (AID 438;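 active = inhibition above 20% together with a positive visual image hit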;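 note: compound added about 3h40 before a 20 min TNFalpha stimulation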;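 for inhibition: signal is the nuclear over cytoplasmic p65 intensity ratio per well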). To be noted: HUVEC TNFa-induced p65 nuclear translocation; cell count: measured here: nuclei count (cytotoxicity indicator), at 2.08 µM; inhibition: at 2 µM, stronger effect = higher value, 0% TNFa-plus-vehicle, 100% no-TNFa wells.
Experiment [2] in a line: endothelial E-selectin expression blockers – imaging, HUVEC, immunofluorescence, MLSMR starter and 10KST1 sets, primary screen (AID 487;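 active = visually confirmed hit in the image check and inhibition above 20%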;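 for inhibition: signal is fraction of cell area covered by stained E-selectin grains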;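 for nuclei count: 100% = median nuclei count of all wells on the same plate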). As to conditions: HUVEC TNFalpha-induced E-selectin immunofluorescence imaging, at 2 µM; inhibition: stronger effect = higher value; nuclei count: measured here: cell number, toxicity.
Experiment [3] is described as follows: Primary imaging screen for DUSP6 inhibitors that restore phospho-Erk in transfected HeLa cells, chemical complementation (AID 609;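 active = compounds giving at least 50% inhibition in the cell-based MKP-3 phosphatase rescue imaging test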;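 for inhibition: phospho-Erk level distribution per well compared with pooled transfected vehicle control wells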). As to conditions: HeLa MKP-3 transfected, phospho-Erk imaging KS statistic, at 10 µM, cells stimulated with TPA for 15 min.
Experiment [4] addresses Dual specificity protein phosphatase 6 (Homo sapiens) (UniProt Q16828). The description is as above. To be noted: HeLa MKP-3 transfected, phospho-Erk imaging KS statistic; at 10 µM; stronger effect = higher value; cells stimulated with TPA for 15 min.
In experiment [5] the target is Voltage-gated potassium channel subunit beta-2 (Rattus norvegicus) (UniProt P62483). Description: inhibitors of rat Kvbeta2 reductase activity – biochemical, NADPH fluorescence, primary screen (AID 622).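 Note: slope of raw intensity against log time taken from 70 to 1610 s.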 To be noted: recombinant KvBeta, 4-cyanobenzaldehyde reduction, at 10 µM, stronger effect = higher value.
The target is the same in experiment [6]. As to the kind of experiment: enhancers of rat Kvbeta2 NADPH turnover – biochemical, NADPH fluorescence, primary screen (AID 623;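 active = NADPH fluorescence slope more negative than the mean of all samples by about 3 SD, 99.7% confidence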;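 note: fluorescence intensity change per second fitted from 20 to 320 s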). As to conditions: Recombinant KvBeta, NADPH fluorescence decrease slope, 10 min; at 10 µM; stronger effect = lower value.
The target in experiment [7] is Alpha-2C adrenergic receptor (Homo sapiens) (UniProt P18825). Description: compounds altering alpha2C-coupled GIRK flux – cell-based, HEK293 alpha2C/GIRK1/2, thallium flux, primary screen (AID 624;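 active = fluorescence slope after compound addition differing from the mean of all screened samples at 99.7% confidence, in either direction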;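 note: slope of fluorescence ratio to pre-addition baseline per second over 15 to 24 s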). As to conditions: thallium flux BTC fluorescence, at 10 µM, actives lie on both sides.
Experiment [8] can be described thus: inhibitors of larval lipid processing in zebrafish, primary screen, whole organism, PED6 fluorescence, gall bladder and intestine (AID 686;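 active = a full or partial loss of lipid-probe fluorescence in the fish gall bladder, intestine or both, judged by eye; inactive = no fluorescence loss, or compound toxic to the fish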;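 note: larvae 5 to 7 days old with five fish per well; signal comes from phospholipase A2 cleavage of quenched PED6 carried via bile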). To be noted: Zebrafish larvae PED6 lipid processing, fluorescence scoring; screened at 20 µM (by protocol). A digest of the protocol: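 System: live zebrafish larvae aged 5-7 days, whole organism; measure: graded gall bladder and intestinal fluorescence inhibition per well; incubation: overnight exposure; reagent: ingested quenched lipid PED6 at 100 nM; signal: By-eye fluorescence microscopy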

Experiment [9] in a line: loss of swimming-algae plug formation – whole organism, Chlamydomonas reinhardtii, WT vs cilia-less mutant, absorbance, 96-well, primary screen (AID 463189;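 active = inhibition at or above 50% relative to wild type and mutant plate controls; inactive = inhibition below 50%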;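 note: 0% = wild type cc124 cells in DMSO and 100% = ciliumless bld1 mutant cells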). To be noted: Chlamydomonas reinhardtii gravitaxis, OD600 absorbance, 2 days; at 10 µM; stronger effect = higher value.
[10] abbreviates: measured here: cell density z-score.
[11] abbreviates: measured here: nuclear c-Myc green intensity z-score.
Setting [12] is: measured here: nuclear pErk red intensity z-score, stronger effect = higher value.

SMILES strings stand for the structures. The source made the active and inactive calls.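 Rule for the calls, unless noted: active = fluorescence slope higher than the sample average by over 3 SD (cut at about -0.22 in these data, passing the limit was not always enough); inactive = the rest.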

Sequence of Voltage-gated potassium channel subunit beta-2 (Rattus norvegicus) (P62483 whole entry, looked up): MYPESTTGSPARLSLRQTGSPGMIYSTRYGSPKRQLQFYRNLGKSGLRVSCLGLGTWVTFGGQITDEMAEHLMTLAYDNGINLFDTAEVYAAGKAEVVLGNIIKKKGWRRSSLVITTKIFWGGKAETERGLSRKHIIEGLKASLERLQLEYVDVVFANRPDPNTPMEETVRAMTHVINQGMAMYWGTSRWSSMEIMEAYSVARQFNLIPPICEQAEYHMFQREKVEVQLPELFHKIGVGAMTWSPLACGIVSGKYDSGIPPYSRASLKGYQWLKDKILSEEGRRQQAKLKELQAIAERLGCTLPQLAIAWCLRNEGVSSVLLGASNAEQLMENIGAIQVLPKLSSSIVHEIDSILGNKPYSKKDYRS
Sequence of Dual specificity protein phosphatase 6 (Homo sapiens) (Q16828 whole entry, looked up): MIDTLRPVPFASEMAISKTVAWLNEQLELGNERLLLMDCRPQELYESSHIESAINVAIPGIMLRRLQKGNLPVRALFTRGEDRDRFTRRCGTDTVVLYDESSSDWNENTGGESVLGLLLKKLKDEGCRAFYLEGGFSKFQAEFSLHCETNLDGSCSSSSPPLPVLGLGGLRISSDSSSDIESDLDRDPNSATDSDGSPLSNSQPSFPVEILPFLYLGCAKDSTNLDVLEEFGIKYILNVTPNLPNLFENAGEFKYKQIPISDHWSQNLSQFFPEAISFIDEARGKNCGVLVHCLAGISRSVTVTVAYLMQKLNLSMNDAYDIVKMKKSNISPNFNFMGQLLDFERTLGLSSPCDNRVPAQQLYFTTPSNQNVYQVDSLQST
Sequence of Alpha-2C adrenergic receptor (Homo sapiens) (P18825 whole entry, looked up): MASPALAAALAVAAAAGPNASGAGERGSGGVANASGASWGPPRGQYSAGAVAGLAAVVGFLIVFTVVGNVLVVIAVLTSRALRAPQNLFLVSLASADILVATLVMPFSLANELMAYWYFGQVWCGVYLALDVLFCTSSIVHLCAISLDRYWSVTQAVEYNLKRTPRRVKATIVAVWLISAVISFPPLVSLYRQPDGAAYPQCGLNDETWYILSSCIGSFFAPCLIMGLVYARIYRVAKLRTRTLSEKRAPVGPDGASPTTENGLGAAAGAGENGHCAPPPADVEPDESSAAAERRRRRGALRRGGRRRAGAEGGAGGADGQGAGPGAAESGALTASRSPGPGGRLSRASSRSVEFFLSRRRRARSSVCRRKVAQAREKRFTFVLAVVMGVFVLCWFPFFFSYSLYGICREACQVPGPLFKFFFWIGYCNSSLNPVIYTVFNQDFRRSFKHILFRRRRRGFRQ

As a reminder, the inhibition is the drop in the measured response relative to a control, in per cent. As to `CC1(C)Cc2c(c(-c3ccccc3)nc3[nH][nH]c(=O)c23)CO1`, the cell count in experiment [1] was 666. The inhibition in experiment [1] is -17.1% (inactive); in [2], -370% (inactive); in [4], -3.98% (inactive); in [9], 21% (inactive). The nuclei count in [2] is 162%. In addition, the results for the z-score in experiment [3] (setting [10]), in experiment [3] (setting [11]) and in experiment [3] (setting [12]) were 0.742, -0.0557 and 0.36, respectively. For the same molecule, the fluorescence slope in experiment [5] is -0.513 (inactive). Further, the NADPH fluorescence slope in experiment [6] was -7.2e-05 (inactive). Besides, the slope in experiment [7] was 0.00403 (inactive). Besides, in experiment [8], the molecule was called inactive.
On to `COC(=O)C(NC(C)=O)(Nc1ccccc1)C(=O)OC`, for which the cell count in experiment [1] amounted to 566. Besides, the inhibition was -19.3% (inactive) in [1], -259% (inactive) in [2], 18.2% (inactive) in experiment [4] and 2.12% (inactive) in [9]. The molecule also yielded a nuclei count in experiment [2] of 191%. The z-score in experiment [3] (setting [10]) is 1.28; in experiment [3] (setting [11]) it was -1.78; in experiment [3] (setting [12]), -0.855. For the same molecule, the fluorescence slope in experiment [5] is -0.532 (inactive). Besides, the NADPH fluorescence slope in experiment [6] is -6.4e-05 (inactive). For the same molecule, the slope in experiment [7] was 0.00504 (inactive). In [8], the molecule was called inactive.
On to `CCOc1ccc(Cc2nc(N)nc(N)n2)cc1`, for which the cell count in experiment [1] turned out to be 344. The inhibition was -18.3% (inactive) in experiment [1], -269% (inactive) in experiment [2], -8.76% (inactive) in [4] and 6.25% (inactive) in [9]. In addition, in experiment [2], the nuclei count stood at 155%. Moreover, the results for the z-score in [3] (setting [10]), in experiment [3] (setting [11]) and in experiment [3] (setting [12]) were -1.09, -0.542 and -0.613, respectively. The fluorescence slope in experiment [5] is -0.447 (inactive). Also, the NADPH fluorescence slope in experiment [6] is -0.000176 (inactive). The slope in [7] is 0.00481 (inactive). In addition, the call in experiment [8] was inactive.
As for `Cc1ccc2c(c1)C(CCN)C(=O)N2Cc1ccccc1` (centres undefined), in experiment [1], the cell count is 622. For the same molecule, the inhibition in experiment [1] is -12.2% (inactive); in [2] it was -11.3% (inactive); in experiment [4], -15% (inactive); in experiment [9] it was 9.26% (inactive). For the same molecule, the nuclei count in experiment [2] was 154%. Also, the z-score in experiment [3] (setting [10]) is 0.106; in [3] (setting [11]), 0.432; in experiment [3] (setting [12]) it was 0.437. The fluorescence slope in experiment [5] is -0.424 (inactive). The NADPH fluorescence slope in experiment [6] is -3.4e-05 (inactive). In experiment [7], the slope was 0.00511 (inactive). The outcome in [8] was inactive.
As to `COc1ccc2c(c1OC)C(=O)N1c3ccccc3SC21` (centres undefined), the cell count in [1] was 540. For the same molecule, the inhibition in experiment [1] is -6% (inactive); in [2] it was -54.8% (inactive); in [4], 2.46% (inactive); in experiment [9] it was 20.5% (inactive). The nuclei count in experiment [2] was 205%. Moreover, the z-score in [3] (setting [10]) was -1.05; in experiment [3] (setting [11]), 0.152; in experiment [3] (setting [12]) it was 0.534. For the same molecule, in experiment [5], the fluorescence slope is -0.361 (inactive). Also, the NADPH fluorescence slope in experiment [6] was 1.2e-05 (inactive). Further, the slope in [7] is 0.00516 (inactive). Also, the molecule was called inactive in experiment [8].
On to `Cc1c(/C(O)=C2\C(=O)C(=O)N(CCCN(C)C)C2c2ccccc2)cnn1-c1ccccc1` (centres undefined), for which the cell count in [1] was determined as 528. Also, the inhibition in [1] is 1.1% (inactive); in [2] it was -134% (inactive); in [4] it was 1.6e-07% (inactive); in experiment [9], -16.4% (inactive). For the same molecule, the nuclei count in [2] was 139%. The z-score in experiment [3] (setting [10]) was -0.232; in [3] (setting [11]), 0.596; in [3] (setting [12]), 1.69. Moreover, in experiment [5], the fluorescence slope is -0.579 (inactive). Besides, the NADPH fluorescence slope in experiment [6] is -2.7e-05 (inactive). In addition, the slope in experiment [7] was 0.00616 (inactive). Besides, the result in experiment [8] was inactive.
Take `CC(=O)Oc1ccccc1C1OCCN1C(C)=O` (centres undefined): the cell count in [1] is 619. Further, the inhibition in experiment [1] was -6.5% (inactive); in experiment [2], -38.8% (inactive); in experiment [4], -2.69% (inactive); in experiment [9] it was -5.26% (inactive). For the same molecule, the nuclei count in experiment [2] stood at 170%. The z-score in experiment [3] (setting [10]) was -0.208; in [3] (setting [11]), -0.565; in experiment [3] (setting [12]) it was 1.43. For the same molecule, the fluorescence slope in experiment [5] is -0.375 (inactive). Besides, the NADPH fluorescence slope in [6] was -2.3e-05 (inactive). In [7], the slope was 0.00518 (inactive). The outcome in experiment [8] was inactive.
Turning to `CN=C1c2cc3c(Br)c(OC)ccc3n2CCN1C`, in experiment [1], the cell count was 550. In addition, the inhibition in experiment [1] is -16.9% (inactive); in experiment [2] it was -28.8% (inactive); in [4] it was 8.31% (inactive); in experiment [9], -2.97% (inactive). In addition, the nuclei count in experiment [2] was 142%. The results for the z-score in experiment [3] (setting [10]), in experiment [3] (setting [11]) and in [3] (setting [12]) were 0.29, -0.368 and 0.361, respectively. In addition, the fluorescence slope in experiment [5] was -0.493 (inactive). In experiment [6], the NADPH fluorescence slope is -5.7e-05 (inactive). The slope in [7] is 0.00409 (inactive). In addition, the outcome in [8] was “inactive; toxic”.
In the case of `CCCSC1=C(C#N)C(c2ccc(OC)cc2)C2=C(CC(C)(C)CC2=O)N1` (centres undefined), in experiment [1], the cell count is 364. The inhibition is -8.4% (inactive) in [1], -74.2% (inactive) in experiment [2], -4.59% (inactive) in experiment [4] and 15.5% (inactive) in experiment [9]. In experiment [2], this molecule gave a nuclei count of 160%. The z-score in experiment [3] (setting [10]) was 1.35; in experiment [3] (setting [11]), -0.891; in [3] (setting [12]), 0.22. Also, in experiment [5], the fluorescence slope is -0.439 (inactive). Also, in experiment [6], the NADPH fluorescence slope is -0.000144 (inactive). Moreover, the slope in [7] was 0.00555 (inactive). Further, the molecule was called inactive in [8].
As to `CC1(C)CN(O)CCN1O`, the cell count in [1] was found to be 325. Moreover, the inhibition in [1] is -5.3% (inactive); in [2], -130% (inactive); in experiment [4], -10.1% (inactive); in experiment [9], 12% (inactive). In experiment [2], this molecule registered a nuclei count of 104%. Besides, the z-score in [3] (setting [10]) was -0.173; in experiment [3] (setting [11]), -0.721; in experiment [3] (setting [12]) it was -0.0914. Moreover, the fluorescence slope in experiment [5] is -0.452 (inactive). Further, the NADPH fluorescence slope in [6] was -1.8e-06 (inactive). Also, the slope in experiment [7] is 0.00611 (inactive). For the same molecule, the result in experiment [8] was inactive.
For the molecule `CC1(C)Cc2c(C#N)c(NCCc3ccccc3)nc(-c3ccco3)c2CO1`, the cell count in [1] turned out to be 585. The inhibition is -9.7% (inactive) in [1], -33.8% (inactive) in [2], 22.3% (inactive) in experiment [4] and 34.4% (inactive) in experiment [9]. In experiment [2], this molecule yielded a nuclei count of 184%. Further, the z-score is 0.597 in [3] (setting [10]), -1.77 in experiment [3] (setting [11]) and 0.237 in experiment [3] (setting [12]). The fluorescence slope in [5] is -0.122 (inactive). In addition, in experiment [6], the NADPH fluorescence slope was 5.1e-06 (inactive). Further, the slope in experiment [7] is 0.00499 (inactive). Further, the molecule was classed as inactive in [8].
As to `CC(C)N1CCc2c(sc(N)c2C#N)C1`, the cell count in experiment [1] came out at 617. In addition, the inhibition is -10.3% (inactive) in [1], 39.1% (inactive) in [2], 2.71% (inactive) in experiment [4] and 5.66% (inactive) in experiment [9]. This molecule gave a nuclei count in experiment [2] of 177%. The z-score in experiment [3] (setting [10]) is -1.53; in [3] (setting [11]) it was 0.299; in experiment [3] (setting [12]) it was 0.555. The fluorescence slope in experiment [5] was -0.418 (inactive). In experiment [6], the NADPH fluorescence slope was -6.5e-05 (inactive). The slope in experiment [7] was 0.00503 (inactive). Moreover, the call in [8] was inactive.
For `COc1ccc(/C(O)=C2\C(=O)C(=O)N(CCN(C)C)C2c2cccc(OC)c2OC)cc1` (centres undefined), in [1], the cell count was 614. Moreover, the inhibition in [1] was -5.4% (inactive); in experiment [2], -56.5% (inactive); in experiment [4], 9.61% (inactive); in experiment [9] it was -2.59% (inactive). The molecule also registered a nuclei count in experiment [2] of 192%. In addition, the z-score in [3] (setting [10]) is 0.97; in experiment [3] (setting [11]) it was 0.147; in [3] (setting [12]), -0.253. The fluorescence slope in experiment [5] was -0.338 (inactive). For the same molecule, in experiment [6], the NADPH fluorescence slope was -2.9e-05 (inactive). In addition, the slope in [7] is 0.00479 (inactive). For the same molecule, the result in experiment [8] was inactive.
